Experimental data taken from PMC5393272 (Nature chemical biology, 2016).

Assays:
H3225 [1] = assay: Proliferation assay, H3225; assay type: cell-based; conditions: H3225 (EGFR KD mutation), NGI-1
PC9 cells [2] = assay: Apoptosis assessment, PC9; assay type: cell-based
GRP78/BiP = assay: ER stress response, GRP78/BiP protein expression; assay type: cell-based; conditions: PC9 and A549 cell lines, NGI-1
H1581 cells = assay: Cell cycle distribution by flow cytometry, H1581; assay type: cell-based; conditions: H1581, NGI-1; control 55%; p<.05
How it was run: (§1)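 Cells were treated with test compound (24 h stated for PC9 and A549). 1 × 10^6 cells were washed in ice-cold PBS, fixed overnight in ice-cold 70% ethanol at −20°C, then stained in Guava Cell Cycle Reagent for 30 min at room temperature. Analysis was on an LSRII cytometer, gating normal FSC/SSC and excluding doublets by FSC-A vs FSC-H. About 30,000 cells per run; mean of 3 independent assays; two-tailed t-tests.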

EGFR [3] = assay: Western blot of EGFR N-linked glycosylation in lung adenocarcinoma cells; assay type: cell-based; conditions: 10μM NGI-1, 24h; residual glycosylation remains
A549 cells [4] = assay: Cell cycle distribution by flow cytometry, A549; assay type: cell-based; conditions: A549, NGI-1 24 h
How it was run: as §1

A549 cells [5] = assay: Senescence assessment, A549; assay type: cell-based; conditions: A549, NGI-1 for 5 days
How it was run: (§2)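 PC9 and A549 cells, untreated or given 10 μM test compound, were fixed in 70% ethanol and stained with DAPI for 30 min. Flow cytometry used 532 nm and 405 nm lasers; autofluorescence emission at 575 nm was read after DAPI gating; n = 4.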

A549 cells [6] = assay: Apoptosis assessment, A549; assay type: cell-based
HCC-827 = assay: Proliferation assay, HCC-827; assay type: cell-based; conditions: HCC-827 (EGFR KD mutation), NGI-1
FGFR1 = assay: FGFR phosphorylation western blot in H1581 and H2444; assay type: cell-based; conditions: H1581 and H2444 NSCLC cell lines, NGI-1
How it was run: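 H1581 and H2444 NSCLC cells were treated with test compound. Lysates were western blotted with anti-phospho-FGFR (Tyr653/654) at 1:3,000, and gel mobility was assessed.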

Integrin B1 (ITB1) = assay: ITB1 glycosylation and localization; assay type: cell-based; conditions: 10μM NGI-1, 48 h; hypo-glycosylated ITB1 still at the cell surface
How it was run: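 H3255 cells were treated with 10 μM test compound for 48 h. Surface biotinylation: on ice, cells were labelled with 0.5 mg/ml Sulfo-NHS-SS-biotin in PBS for 60 min at 4°C, quenched with 100 mM glycine, lysed, and pulled down on streptavidin-agarose overnight at 4°C. Bound (surface) and unbound (intracellular) fractions were blotted on 7.5% SDS-PAGE. Confocal imaging used anti-β1-integrin at 1:500.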

[7] = test system: N-linked glycosylation in D54-ERLucT cells; assay: D54-ERLucT cell based luciferase assay for inhibition of N-linked glycosylation; conditions: intact D54 ER-LucT cells in culture; maximum activation using 20 μM NGI-1; n=4
p21 = p21 protein western blot, PC9; assay type: cell-based; conditions: PC9, NGI-1
STT3B = STT3B (Homo sapiens, UniProt Q8TCJ2); assay: 35S metabolic labeling of SHBG glycosylation; assay type: cell-based
How it was run: (§3)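 HeLa cells transfected with pSAP or SHBG vectors, given 10 μM test compound and metabolically labelled with 35S. Glycoforms were scored and reported as the average number of glycans per sample, with endoglycosidase H-treated controls. Runs were compared with siRNA knockdown of STT3A or STT3B against non-coding siRNA. Dose-response was run on pSAP and SHBG expressed in HEK293 cells.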

OST [8] = assay: Cell free pSAP glycosylation with canine pancreas microsomes; assay type: biochemical; conditions: in vitro translation of pSAP mRNA, 60 min
EGFR [9] = assay: EGFR localization by surface biotinylation and confocal microscopy; assay type: cell-based; conditions: H3255 cells, 10 μM NGI-1, 24 h; identical in HCC-827
STT3A = STT3A (Homo sapiens, UniProt P46977); assay: 35S metabolic labeling of pSAP glycosylation; assay type: cell-based
Sequence of STT3A (P46977 whole entry): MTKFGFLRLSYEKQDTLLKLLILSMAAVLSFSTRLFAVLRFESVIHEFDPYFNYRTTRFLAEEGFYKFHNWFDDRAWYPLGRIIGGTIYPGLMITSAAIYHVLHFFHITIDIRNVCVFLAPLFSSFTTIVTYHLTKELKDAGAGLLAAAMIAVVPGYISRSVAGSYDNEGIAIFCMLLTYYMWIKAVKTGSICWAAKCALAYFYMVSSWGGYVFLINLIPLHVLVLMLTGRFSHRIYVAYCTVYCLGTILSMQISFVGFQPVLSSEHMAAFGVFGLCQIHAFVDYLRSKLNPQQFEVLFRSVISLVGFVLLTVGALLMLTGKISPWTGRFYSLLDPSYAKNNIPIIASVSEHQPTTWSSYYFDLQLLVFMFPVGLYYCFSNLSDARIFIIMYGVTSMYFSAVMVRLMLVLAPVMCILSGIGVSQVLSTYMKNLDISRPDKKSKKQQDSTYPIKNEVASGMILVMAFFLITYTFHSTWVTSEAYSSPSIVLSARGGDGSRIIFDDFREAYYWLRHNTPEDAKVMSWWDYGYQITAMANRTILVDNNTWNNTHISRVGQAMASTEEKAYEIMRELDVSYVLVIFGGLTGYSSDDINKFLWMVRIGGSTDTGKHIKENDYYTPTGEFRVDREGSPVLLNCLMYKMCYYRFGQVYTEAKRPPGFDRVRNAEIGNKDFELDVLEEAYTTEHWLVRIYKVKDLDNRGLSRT
How it was run: as §3

A549 cell line = assay: MTT proliferation assay, A549; assay type: cell-based
How it was run: (§4)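 NSCLC cells (2×10^3 per well, triplicate wells) were grown in 10% serum medium with 10 μM test compound or 1 μM tunicamycin; medium and inhibitor were renewed every 48 h. MTT was added 4 h before reading absorbance at 570 nm on days 0, 3 and 5. Mean ± s.d., n = 3; two-tailed t-tests.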

H3225 [10] = assay: Cell cycle distribution by flow cytometry, H3225; assay type: cell-based; conditions: H3225, NGI-1 24 h; control 55%; p<.05
How it was run: as §1

KD mutant EGFR = assay: EGFR phosphorylation western blot in PC9 cells; assay type: cell-based; conditions: 10μM NGI-1, 1 day
How it was run: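 PC9 cells (with A549 for comparison) were treated with 10 μM test compound for 24 h. Lysates were western blotted for EGFR phospho-Y1173, and glycoform gel-mobility shifts were noted.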

PC9 cells [11] = assay: Cell cycle distribution by flow cytometry, PC9; assay type: cell-based; conditions: PC9, NGI-1 24 h; control 65%; p<.01
How it was run: as §1

OST [12] = assay type: biochemical; conditions: NGI-1 5 μM; streptolysin-O permeabilized CHO cells; QYT or NYT peptide
How it was run: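 CHO cells permeabilized with streptolysin-O, incubated with test compound and either control tripeptide Ac-Gln-Tyr-Thr-CONH2 or glycosylation acceptor Ac-Asn-Tyr-Thr-CONH2. Free glycans and cleaved N-linked glycans resolved by fluorophore-assisted carbohydrate electrophoresis; n=2 for each product.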

[13] = test system: LLO synthesis in CHO cells; assay: FACE analysis of LLOs in wild type CHO cells; assay type: cell-based; conditions: for effect on LLO synthesis: FACE
How it was run: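 Wild-type CHO cells were treated with test compound or tunicamycin. Lipid-linked oligosaccharides were analysed by fluorophore-assisted carbohydrate electrophoresis, with mature Glc3Man9 LLO as the size marker; n = 3.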

H1581 cell line = assay: MTT proliferation assay, H1581; assay type: cell-based; conditions: H1581 (FGFR1-dependent), 10μM NGI-1, 5 d
How it was run: as §4

H2444 cells [14] = assay: Cell cycle distribution by flow cytometry, H2444; assay type: cell-based; conditions: H2444, NGI-1
How it was run: as §1

PC9 cells [15] = assay: Senescence assessment; assay type: cell-based; conditions: PC9, NGI-1 for 5 days; emission 575 nm; p<.05
How it was run: as §2

H2444 cells [16] = assay: MTT proliferation assay, H2444; assay type: cell-based; conditions: H2444 (FGFR amplified, not FGFR1-dependent), 10μM NGI-1, 5 d
How it was run: as §4

cyclin D1 = assay: Cyclin D1 mRNA and protein, A549; assay type: cell-based, human; conditions: A549, NGI-1
How it was run: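 Cyclin D1 mRNA: A549 and PC9 cells were treated with test compound, total RNA purified and reverse transcribed, and qPCR run with SYBR Green normalised to GAPDH. Cycling was 95°C 10 min, then 40 cycles of 95°C 30 s, 55°C 15 s, 72°C 30 s. Triplicate PCRs; n = 4; two-tailed t-tests. Protein was assessed by western blot, n = 3.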

[17] = test system: luciferase N-linked glycosylation in D54 ER-LucT cells; assay: Western blot of luciferase N-linked glycosylation in NGI-1 treated cell cultures; assay type: cell-based; conditions: doses 25 times the estimated IC50; unlike tunicamycin
HCC-827 cells = assay: Cell cycle distribution by flow cytometry, HCC-827; assay type: cell-based; conditions: HCC-827, NGI-1 24 h; control 50%; p<.01
How it was run: as §1

PC9 cells [18] = assay: MTT proliferation assay, PC9; assay type: cell-based
How it was run: as §4

[19] = HeLa cells, 10 μM, NGI-1 omitted during pulse labeling interval (20 minutes)

In the case of `Cc1cnc(NC(=O)c2cc(S(=O)(=O)N(C)C)ccc2N2CCCC2)s1` [NGI-1], the effect on proliferation (H3225 [1]) is reported as “sensitive”, the induction of apoptosis (PC9 cells [2]; PC9, NGI-1 for 2 or 5 days) is reported as “did not induce apoptosis” and the “ER stress response (GRP78/BiP protein expression)” value (GRP78/BiP) is reported as “induced a similar ER stress response in both cell lines”. The “cells in G1” value (H1581 cells) was 80%, the “EGFR N-linked glycosylation (molecular weight on SDS-PAGE)” value (EGFR [3]) was “blocked EGFR N-linked glycosylation” and the cell cycle distribution (A549 cells [4]) was “did not significantly change”. The “hallmarks of senescence (autofluorescence, lipofuscin aggregates, morphology)” value (A549 cells [5]) was “none of these changes were detected”, the induction of apoptosis (A549 cells [6]; A549, NGI-1 for 2 or 5 days) was “did not induce apoptosis” and the effect on proliferation (HCC-827) was “sensitive”. For the same compound, the “FGFR1 phosphorylation (Y653/654)” value (FGFR1) was “blocked FGFR1 phosphorylation”, the ITB1 glycosylation (Integrin B1 (ITB1)) was “significantly reduced ITB1 glycosylation” and the “AC50 (equivalent to IC50), luciferase activity” value [7] was 1100 nM. For the same compound, the “protein levels of p21” value (p21) was “increase within 24 h”, the “reversibility of inhibition of site occupancy (STT3B specific sites)” value (STT3B; [19]) was “reversible” and the “LLO transfer to STT3B dependent sites (SHBG)” value (STT3B; dose response, HEK293 cells) was “completely blocks”. The “inhibition of pSAP N-linked glycosylation” value (OST [8]) was “dose dependent inhibition”, the “EGFR trafficking / cellular localization” value (EGFR [9]) was “blocks EGFR trafficking to the cell surface” and the “reversibility of inhibition of site occupancy (STT3A specific sites)” value (STT3A; [19]) was “reversible”. For the same compound, the “glycosylation of STT3A dependent sites (pSAP)” value (STT3A; dose response, HEK293 cells) was “less potent and incompletely blocks”, the effect on proliferation (A549 cell line; A549 (KRAS G12S), 10μM NGI-1, MTT over 5 days) was “continued to proliferate” and the “cells in G1” value (H3225 [10]) was 80%. For the same compound, the “phosphorylation of KD mutant EGFR (Y1173)” value (KD mutant EGFR) was “blocked phosphorylation”, the “cells in G1” value (PC9 cells [11]) was 90% and the “production of OST products (free glycans and N-glycans)” value (OST [12]) was “substantially reduce the production of both OST products”. The “effect on LLO synthesis” value [13] was “did not impair LLO synthesis”, the “increase of Glc3Man9GlcNAc2 LLO” value ([13]; p <.01) was 31% and the effect on proliferation (H1581 cell line) was “blocked proliferation”. For the same compound, the G1 arrest (H2444 cells [14]) was “not in H2444 cells”, the “increased autofluorescence by flow cytometry” value (PC9 cells [15]) was 60.4% ± 7.5% and the effect on proliferation (H2444 cells [16]) was “NGI-1 insensitive”. The “cyclin D1 mRNA and protein levels” value (cyclin D1) was “not significantly affected”, the “extent of N-linked glycosylation inhibition” value [17] was “did not completely abolish all N-linked glycosylation” and the “cells in G1” value (HCC-827 cells) was 75%. The “reduction of cell proliferation” value (PC9 cells [18]; PC9, 10μM NGI-1, after 3 days, MTT, p <.001) was “more than 90%”.

tunicamycin [reference compound] was tested, and the induction of apoptosis (PC9 cells [2]; PC9, tunicamycin treatment) was “apoptosis was activated”, the induction of apoptosis (A549 cells [6]; A549, tunicamycin treatment) was “apoptosis was activated” and the effect on proliferation (A549 cell line; A549, 1μM tunicamycin, MTT over 5 days) was “immediately blocks proliferation”. The “effect on LLO synthesis” value [13] was “blocked all LLO production” and the effect on proliferation (PC9 cells [18]; PC9, 1μM tunicamycin, MTT over 5 days) was “immediately blocks proliferation”.
